Bioassay records as filed in PubChem BioAssay.
Rows were chosen to be rich in hits. Some 4.5% of all compounds tested hit in one or more screens of this group.
XBP1 UPR activ – activators of adaptive XBP1 UPR arm, primary screen, cell-based, CHO-XBP1 luciferase reporter, luminescence, uHTS. IRE1-XBP1 UPR activation; percent of tunicamycin response, DMSO as zero. activation, % at 20 µM. 0.33% of 330,000 active;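 active = versus positive control, 20 µM dose yields 30% or more activation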;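 also: 100% = tunicamycin at 10 µg/mL and 0% = DMSO only wells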
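assay system = CHO-XBP1 luciferase reporter cells | amount = 1000 cells/well | buffer or medium = F12 plus 10% FBS | compound dosing = single point, 20 µM final compound, 1% DMSO | incubation = 16-18 h cell attachment at 37 °C, then 6 h compound exposure | detection = Steady-Glo luminescence read | controls = tunicamycin 10 µg/mL and vehicle-only wells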
p97 inhibitor – inhibitors of human p97 ATPase, primary screen, biochemical; AID 1481, 2009; 0.42% of 220,000 active; recombinant p97 ATPase, Kinase-Glo ATP luminescence, 3 h; inhibition, % at 8 µM; Transitional endoplasmic reticulum ATPase (Homo sapiens), P55072; in the data active = inhibition above about 15%;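 also: 0% = DMSO vehicle and 100% = wells lacking enzyme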
PfM18AAP inh – PfM18AAP inhibitors, malaria aminopeptidase, primary screen, biochemical, QFRET, recombinant enzyme | 1.2% of 290,000 active | M18 aspartyl aminopeptidase (Plasmodium falciparum 3D7) | AID 1822, 2009 | inhibition, % at 7.35 µM | H-Glu-NHMec fluorogenic cleavage;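 active = inhibition above the campaign mean inhibition over all tested compounds plus 3 SD, cut at about 28% in these data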;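 also: 0% = plate median of test compound wells and 100% = 2 mM ZnCl2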
CHOP inh – inhibitors of CHOP promoter induction, primary screen, cell-based, unfolded protein response, luciferase reporter; CHO-K1 CHOP-promoter luciferase, tunicamycin-induced, 15-18 h; 3.8% of 220,000 active; inhibition, % at 10 µM;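 active = compounds that reduced the stress-induced luciferase reporter signal by more than about 70% of percent inhibition, limit read from the data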;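 also: 0% = tunicamycin plus vehicle and 100% = wells without tunicamycin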
NS3 helicase inh – inhibitors of HCV NS3 helicase, primary screen, biochemical, Cy5 molecular beacon fluorescence | AID 1800, 2009 | 0.56% of 290,000 active | NS3 helicase DNA unwinding | Hepatitis C virus NS3 helicase | inhibition, % at 10.9 µM;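 active = inhibition above the mean of all tested compounds plus 3 SD, set per campaign, cut at about 35% in these data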;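 also: 0% = DMSO wells and 100% = thioflavine S control wells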
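Measured by: Cy5 fluorescence, 0 and 60 min reads / Assay system: NS3 helicase fragment of HCV / Control set: low DMSO, high thioflavine S at 110 µM / Times: 1 h reaction at 25 °C, ATP-initiated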
UPR CHOP act – activators of apoptotic CHOP UPR arm, primary screen, cell-based, CHO-CHOP luciferase reporter, luminescence, uHTS; UPR activation; percent of tunicamycin response over DMSO baseline; activation, % at 10 µM; 0.34% of 330,000 active; AID 449763, 2010;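 active = at 10 µM dose, activation of 40% or more, normalized to positive control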;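 also: 100% = tunicamycin at 10 µg/mL and 0% = DMSO alone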
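System: CHO-CHOP luciferase reporter cell line | Buffer or medium: F12 medium containing 10% fetal bovine serum | Doses: One dose, 10 µM in 0.5% DMSO | Times: 6 h compound exposure at 37 °C after overnight seeding | Signal: Luciferase luminescence | Read-out: % activation vs tunicamycin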
An asterisk follows results filed as active; . = not tested or not shown.

SMILES	XBP1 UPR activ	p97 inhibitor	PfM18AAP inh	CHOP inh	NS3 helicase inh	UPR CHOP act
COc1cc2c(cc1NC(=O)CN1C(=O)NC3(CCc4ccccc43)C1=O)oc1ccccc12 (configuration not stated)	10	5	-1	79*	0	13
c1ccc2nc(-c3ccc(N4CCOCC4)cc3)ccc2c1	-7	3	4	90*	4	-9
CCOC(=O)C1CCCN(Cc2c(Cl)cccc2Cl)C1 (configuration not stated)	-1	0	-1	71*	-5	-1
Cn1c2ccccc2c2cnn(CC(=O)Nc3ccccc3Br)c(=O)c21	1	-3	4	37	2	1
CCOc1cc(NC(=S)Nc2ccccc2)c(OCC)cc1NC(=O)c1ccc(OC)cc1	-1	1	11	42	-37	2
CNC(=S)Nc1ccc(OC)c(OC)c1	-3	5	-5	6	5	-1
Oc1ccccc1N=Nc1ccccc1O	.	9	11	73*	-3	.
Cc1cc(SCC(=O)OC/C(O)=C(\C#N)c2nc3ccccc3[nH]2)c(C)cc1Br	-1	3	8	71*	26	0
O=C(Nc1ccc(Nc2ccccc2)cc1)c1ccc(Cl)cc1	-2	.	.	.	.	1
O=C(/C=C/c1ccccc1Cl)Nc1ccc2c(c1)C(=O)NC2=O	-1	2	2	94*	1	1
Cc1sc2ncnc(N3CCCCC3)c2c1C	1	1	12	23	-1	-1
CCOc1ccc(/C=N/Nc2ccc(C(F)(F)F)cc2[N+](=O)[O-])cc1O	1	-5	-1	-18	-3	2
COCCNC(=O)[C@@H]1CCCN1C(=O)C1CCN(S(=O)(=O)c2ccc(C)cc2)CC1	-2	.	5	.	22	0
CCc1ccccc1Nc1ccc(C(=O)O)cc1N	4	4	3	.	35	3
N#Cc1c(/N=C/c2ccc(Br)s2)sc2c1CCC2	.	-7	-3	11	-2	.
O=C(O)COCc1nc2ccccc2s1	0	0	30*	8	0	1
Cc1csc(NC(=O)C2CCCN(S(=O)(=O)c3ccc(Br)s3)C2)n1 (configuration not stated)	-1	-1	2	70*	-7	-6
N#C/C(C(=O)Nc1ccc(Cl)cc1)=C(/S)Nc1ccccc1	1	.	57*	.	-10	4
Nc1ccc2nc(-c3ccccc3)sc2c1	-4	-14	7	63	-11	-5
CSCCC(NC(=O)C12CC3CC(CC(C3)C1)C2)C(=O)OCC(=O)c1ccc(Cl)cc1 (configuration not stated)	2	3	0	75*	2	-2
O=C1NN=C(c2ccc(Br)cc2)CC1c1ccc(Cl)cc1 (configuration not stated)	0	-2	-5	91*	-6	1
COc1ccccc1OCCNC(=O)CNC(=O)c1ccc(C(C)(C)C)cc1	-2	.	.	.	.	2
COCC1CCCCN1Cc1cn[nH]c1-c1ccc(OC)cc1OC (configuration not stated)	-2	3	3	5	-5	-1
Cc1ccc(/C=N/N2CCN(Cc3cccc4ccccc34)CC2)o1	-3	-1	-18	72*	-11	0
COc1cc2[nH]c(=S)nc(NCc3ccccc3)c2cc1OC	-1	.	5	.	-8	0
SMILES	XBP1 UPR activ	p97 inhibitor	PfM18AAP inh	CHOP inh	NS3 helicase inh	UPR CHOP act
Cc1onc(-c2ccccc2)c1C(=O)NC(=S)NNC(=O)c1ccccc1O	0	-3	9	77*	16	0
CN=c1scc(-c2ccccc2F)n1/N=C/c1ccc[nH]1	-10	-3	3	98*	-9	-9
CCc1ccc(OCC(=O)Nc2ccc(S(=O)(=O)Nc3cc(C)on3)cc2)c(Br)c1	0	.	-1	.	-16	-2
CC(=O)Nc1ccc(/C=C2\CCc3ccccc3C2=O)cc1	-3	.	3	.	-9	7
COc1cc(OC)c(OC)cc1CN1CCN(Cc2ccco2)CC1	-6	.	-9	.	1	0
CCOC(=O)Cc1csc(NC(=O)Nc2ccc(OC(F)(F)F)cc2)n1	2	1	-3	39	-13	7
CN(c1ccc([N+](=O)[O-])cc1C(=O)Nc1ccccc1)C1CCCCC1	0	4	1	14	-6	1
Cc1cc(C)nc(NS(=O)(=O)c2ccc(NC(=S)NC(=O)C3CCCC3)cc2)n1	0	-2	0	72*	7	1
CCc1nnc(N/N=C/c2c(C)[nH]c3ccccc23)n1N	-1	4	54*	7	2	-2
CCc1ccc(C(=O)CSc2nc3ccccc3c(=O)[nH]2)cc1	-3	2	2	95*	3	-2
O=C(CSc1ncn[nH]1)Nc1ccc(S(=O)(=O)Nc2ncccn2)cc1	2	2	30*	13	-2	5
CCC(=O)Nc1c(C#N)c2nc3ccccc3nc2n1C1CCCCC1	3	1	4	35	-2	-2
Cc1ccccc1CC1SC(N=C(N)N)=NC1=O (configuration not stated)	-4	.	4	.	4	4
O=C(O)C[C@@H]1C(=O)O[C@@H]2C(COC(=O)c3cc(O)c(O)c(O)c3)O[C@@H](OC(=O)c3cc(O)c(O)c(O)c3)[C@@H](OC(=O)c3cc(O)c(O)c4c3[C@H]1[C@H](O)C(=O)O4)[C@H]2OC(=O)c1cc(O)c(O)c(O)c1 (some centres not stated)	.	.	.	4	.	.
O=C1c2cccc3cccc(c23)C(=O)N1c1nccs1	2	11	0	24	-2	0
O=C(CCC(=O)NNc1nc2ccccc2c2nc(-c3ccccc3)nn12)NCCCN1CCOCC1	1	0	10	28	-6	-3
O=C(Nc1cccc2cccnc12)c1ccccc1Br	1	.	.	.	.	2
Cc1ccc(C)c(NC(=O)CN(C)C(=O)c2ccc(-c3cccc(C(F)(F)F)c3)o2)c1	-3	.	.	.	.	1
O=C1c2ccccc2-c2n[nH]c(=O)c3ccc(N4CCCCC4)c1c23	8	1	2	79*	-10	0
